According to article PMC4608253 (Journal of chromatography. B, Analytical technologies in …, 2015):
Where two headings read alike, the source gives them in different places.

Tests used:
in vivo = type: in vivo, A/J mice; conditions: for concentration in the PK study: A/J mice, oral XCHT 500 mg/kg, blood
[1] = type: physicochemical, mice; conditions: for Accuracy (RE, %) 25°C for 6 h / Accuracy (RE, %) Frozen for 30 days: stability in mice plasma/blood QC sample; for Accuracy (RE, %) Frozen for 30 days: −80°C; for Accuracy (RE, %) 4°C for 24 h: stability, extracted QC sample in auto-sampler
Summary of the method: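 Blank mouse blood spiked with analytes and vitamin C, then extracted with methanol containing daidzein internal standard (0.5 μM) by 1 min vortex. Spun at 20,000 × g for 15 min and dried under air. Three replicates per QC level were held unextracted at 25°C for 6 h, at −80°C for 30 days, or extracted in the 4°C autosampler for 24 h. Analysed by UPLC-MS/MS (C18, formic acid/acetonitrile, positive MRM); accuracy as RE.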

[2] = male, A/J, mouse, whole blood, po, 500 mg/kg

CC(C)=CCC[C@](C)(O[C@@H]1O[C@H](CO)[C@@H](O)[C@H](O)[C@H]1O)[C@H]1CC[C@]2(C)[C@@H]1[C@H](O)C[C@@H]1[C@@]3(C)CC[C@H](O[C@@H]4O[C@H](CO)[C@@H](O)[C@H](O)[C@H]4O[C@@H]4O[C@H](CO)[C@@H](O)[C@H](O)[C@H]4O)C(C)(C)[C@@H]3CC[C@]12C [Rd, Ginsenoside Rd]
concentration in the PK study (in vivo; time 360 min): 5.07±6.67
concentration in the PK study (in vivo; time 720 min): 6.23±7.96
concentration in the PK study (in vivo; time 1440 min): 5.20±7.64
Accuracy (RE, %) 25°C for 6 h ([1]; spiked concentration 0.488): 13.3%
Accuracy (RE, %) 25°C for 6 h ([1]; spiked concentration 62.5): −3.7%
Accuracy (RE, %) 25°C for 6 h ([1]; spiked concentration 500): −7.1%
Accuracy (RE, %) Frozen for 30 days ([1]; spiked concentration 0.488): 11.6%
Accuracy (RE, %) Frozen for 30 days ([1]; spiked concentration 62.5): 11.4%
Accuracy (RE, %) Frozen for 30 days ([1]; spiked concentration 500): 12.2%
Accuracy (RE, %) 4°C for 24 h ([1]; spiked concentration 0.488): −4%
Accuracy (RE, %) 4°C for 24 h ([1]; spiked concentration 62.5): 12.8%
Accuracy (RE, %) 4°C for 24 h ([1]; spiked concentration 500): 12.3%

CC(C)=CCC[C@](C)(O[C@@H]1O[C@H](CO)[C@@H](O)[C@H](O)[C@H]1O)[C@H]1CC[C@]2(C)[C@@H]1[C@H](O)C[C@@H]1[C@@]3(C)CC[C@H](O)C(C)(C)[C@@H]3[C@@H](O[C@@H]3O[C@H](CO)[C@@H](O)[C@H](O)[C@H]3O[C@@H]3O[C@@H](C)[C@H](O)[C@@H](O)[C@H]3O)C[C@]12C [Re, ginsenoside Re]
AUC(0-inf) (in vivo; [2]): 0.045 ± 0.0289 µM·h
AUC(0-t) (in vivo; [2]): 0.0423 ± 0.0265 µM·h
Cmax (in vivo; [2]): 50.2 ± 40.1 nM
Tmax (in vivo; [2]): 15 min
half-life (in vivo; [2]): 163 ± 129 min
detected in the blood (in vivo; mice, oral XCHT extract 0.5 g/kg): detected
Accuracy (RE, %) 25°C for 6 h ([1]; spiked concentration 3.9): 10.1%
Accuracy (RE, %) 25°C for 6 h ([1]; spiked concentration 62.5): 8.8%
Accuracy (RE, %) 25°C for 6 h ([1]; spiked concentration 500): −0.3%
Accuracy (RE, %) Frozen for 30 days ([1]; spiked concentration 3.9): 10.4%
Accuracy (RE, %) Frozen for 30 days ([1]; spiked concentration 62.5): 9.7%
Accuracy (RE, %) Frozen for 30 days ([1]; spiked concentration 500): 8.9%
Accuracy (RE, %) 4°C for 24 h ([1]; spiked concentration 3.9): −5.4%
Accuracy (RE, %) 4°C for 24 h ([1]; spiked concentration 62.5): 13.76%
Accuracy (RE, %) 4°C for 24 h ([1]; spiked concentration 500): 9.7%

CC(C)=CCC[C@](C)(O[C@@H]1O[C@H](CO)[C@@H](O)[C@H](O)[C@H]1O)[C@H]1CC[C@]2(C)[C@@H]1[C@H](O)C[C@@H]1[C@@]3(C)CC[C@H](O)C(C)(C)[C@@H]3[C@@H](O[C@@H]3O[C@H](CO)[C@@H](O)[C@H](O)[C@H]3O)C[C@]12C [Rg1, ginsenoside Rg1]
concentration in the PK study (in vivo; time 15 min): 0.80±0.50
concentration in the PK study (in vivo; time 480 min): 1.16±0.29
Accuracy (RE, %) 25°C for 6 h ([1]; spiked concentration 0.488): 14.8%
Accuracy (RE, %) 25°C for 6 h ([1]; spiked concentration 62.5): 7.4%
Accuracy (RE, %) 25°C for 6 h ([1]; spiked concentration 500): 8.5%
Accuracy (RE, %) Frozen for 30 days ([1]; spiked concentration 0.488): 7.2%
Accuracy (RE, %) Frozen for 30 days ([1]; spiked concentration 62.5): 9.2%
Accuracy (RE, %) Frozen for 30 days ([1]; spiked concentration 500): 12.5%
Accuracy (RE, %) 4°C for 24 h ([1]; spiked concentration 0.488): 4.7%
Accuracy (RE, %) 4°C for 24 h ([1]; spiked concentration 62.5): 10.1%
Accuracy (RE, %) 4°C for 24 h ([1]; spiked concentration 500): 12.12%

CC(C)=CCC[C@](C)(O)[C@H]1CC[C@]2(C)[C@@H]1[C@H](O)C[C@@H]1[C@@]3(C)CC[C@H](O[C@@H]4O[C@H](CO)[C@@H](O)[C@H](O)[C@H]4O[C@@H]4O[C@H](CO)[C@@H](O)[C@H](O)[C@H]4O)C(C)(C)[C@@H]3CC[C@]12C [Rg3, ginsenoside Rg3]
concentration in the PK study (in vivo; time 5 min): 1.33±0.48
concentration in the PK study (in vivo; time 30 min): 3.74±3.73
concentration in the PK study (in vivo; time 360 min): 1.61±0.53
Accuracy (RE, %) 25°C for 6 h ([1]; spiked concentration 0.488): 9.2%
Accuracy (RE, %) 25°C for 6 h ([1]; spiked concentration 6.25): 9.2%
Accuracy (RE, %) 25°C for 6 h ([1]; spiked concentration 500): −4.3%
Accuracy (RE, %) Frozen for 30 days ([1]; spiked concentration 0.488): 8.0%
Accuracy (RE, %) Frozen for 30 days ([1]; spiked concentration 6.25): 8.0%
Accuracy (RE, %) Frozen for 30 days ([1]; spiked concentration 500): 0.4%
Accuracy (RE, %) 4°C for 24 h ([1]; spiked concentration 0.488): 1.57%
Accuracy (RE, %) 4°C for 24 h ([1]; spiked concentration 6.25): 8.64%
Accuracy (RE, %) 4°C for 24 h ([1]; spiked concentration 500): 0.4%

O=c1c(O)c(-c2ccc(O)c(O)c2)oc2cc(O)cc(O)c12 [quercetin, quecertin]
Accuracy (RE, %) 25°C for 6 h ([1]; spiked concentration 3.9): −4.8%
Accuracy (RE, %) 25°C for 6 h ([1]; spiked concentration 62.5): −12.9%
Accuracy (RE, %) 25°C for 6 h ([1]; spiked concentration 500): 10.1%
Accuracy (RE, %) Frozen for 30 days ([1]; spiked concentration 3.9): −2.6%
Accuracy (RE, %) Frozen for 30 days ([1]; spiked concentration 62.5): 4.8%
Accuracy (RE, %) Frozen for 30 days ([1]; spiked concentration 500): 14.7%
Accuracy (RE, %) 4°C for 24 h ([1]; spiked concentration 3.9): −1.3%
Accuracy (RE, %) 4°C for 24 h ([1]; spiked concentration 62.5): 5.12%
Accuracy (RE, %) 4°C for 24 h ([1]; spiked concentration 500): 14.72%

C[C@@H]1O[C@@H](OC[C@H]2O[C@@H](Oc3c(-c4ccc(O)c(O)c4)oc4cc(O)cc(O)c4c3=O)[C@H](O)[C@@H](O)[C@@H]2O)[C@H](O)[C@H](O)[C@H]1O [rutin]
Accuracy (RE, %) 25°C for 6 h ([1]; spiked concentration 0.049): 13.2%
Accuracy (RE, %) 25°C for 6 h ([1]; spiked concentration 6.25): 3.1%
Accuracy (RE, %) 25°C for 6 h ([1]; spiked concentration 50): 6.3%
Accuracy (RE, %) Frozen for 30 days ([1]; spiked concentration 0.049): 8.3%
Accuracy (RE, %) Frozen for 30 days ([1]; spiked concentration 6.25): 8.5%
Accuracy (RE, %) Frozen for 30 days ([1]; spiked concentration 50): 7.9%
Accuracy (RE, %) 4°C for 24 h ([1]; spiked concentration 0.049): 9.3%
Accuracy (RE, %) 4°C for 24 h ([1]; spiked concentration 6.25): 12.7%
Accuracy (RE, %) 4°C for 24 h ([1]; spiked concentration 50): 12.1%

COc1cc(CCC(C)=O)ccc1O [zingerone]
Accuracy (RE, %) 25°C for 6 h ([1]; spiked concentration 3.9): 7.5%
Accuracy (RE, %) 25°C for 6 h ([1]; spiked concentration 62.5): −8.6%
Accuracy (RE, %) 25°C for 6 h ([1]; spiked concentration 500): −14.6%
Accuracy (RE, %) Frozen for 30 days ([1]; spiked concentration 3.9): −5.9%
Accuracy (RE, %) Frozen for 30 days ([1]; spiked concentration 62.5): −0.9%
Accuracy (RE, %) Frozen for 30 days ([1]; spiked concentration 500): 12.7%
Accuracy (RE, %) 4°C for 24 h ([1]; spiked concentration 3.9): 4.6%
Accuracy (RE, %) 4°C for 24 h ([1]; spiked concentration 62.5): −1%
Accuracy (RE, %) 4°C for 24 h ([1]; spiked concentration 500): 11.4%
